Measured values: publication PMC6512341 (ACS chemical neuroscience, 2018)

Tests used:
CYP2C9 = CYP2C9 (Homo sapiens, UniProt P11712); assay: CYP inhibition, 2C9; assay type: in vitro ADME
acetylated α-tubulin [1] = assay: α-Tubulin acetylation studies in HEK293 cells; assay type: cell-based; settings: 0.01, 0.1, 1, and 10 μM
Method in brief: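 HEK293 cells plated 24 h ahead and treated at 70% confluency with 10 nM–10 µM. Lysed in MPER with protease inhibitors; 2 µg protein boiled, run on 12% gel, transferred to PVDF. Blocked in 5% milk/TBST; anti-acetyl-tubulin 1:3000 overnight at 4 °C, then HRP secondary 1:5000; ECL. Reprobed for total α-tubulin at 1:1000. Densitometric ratio normalized to 10 µM reference HDAC6 inhibitor; n = 3–4; one-way ANOVA vs vehicle.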

CYP2D6 = CYP2D6 (Homo sapiens, UniProt P10635); assay: CYP inhibition, 2D6; assay type: in vitro ADME
Chain of CYP2D6 (P10635 whole entry): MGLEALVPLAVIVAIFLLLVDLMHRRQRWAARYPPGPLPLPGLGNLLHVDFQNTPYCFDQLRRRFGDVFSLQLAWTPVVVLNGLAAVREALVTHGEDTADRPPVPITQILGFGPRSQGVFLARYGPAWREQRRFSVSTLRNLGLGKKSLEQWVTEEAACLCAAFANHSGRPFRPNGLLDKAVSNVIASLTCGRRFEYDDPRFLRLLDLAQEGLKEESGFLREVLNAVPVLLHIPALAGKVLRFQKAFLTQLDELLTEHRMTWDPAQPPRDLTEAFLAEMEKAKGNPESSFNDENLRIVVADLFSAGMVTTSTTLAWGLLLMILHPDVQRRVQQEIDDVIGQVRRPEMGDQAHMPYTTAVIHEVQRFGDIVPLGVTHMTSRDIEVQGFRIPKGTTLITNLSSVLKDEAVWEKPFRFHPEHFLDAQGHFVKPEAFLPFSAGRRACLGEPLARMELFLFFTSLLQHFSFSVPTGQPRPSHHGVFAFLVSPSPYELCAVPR

MDR1 = assay: Permeability studies in MDCK-MDR1 cells; assay type: in vitro ADME; settings: dog, MDCK-MDR1
acetylated histone 3 = assay: Histone acetylation in N2a cells; assay type: cell-based; settings: compared to vehicle
Method in brief: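 N2a cells treated at 1 µM or 10 nM; reference HDAC inhibitors served as positive controls. Histones extracted by kit; protein by micro BCA. Samples denatured in reducing buffer at 95 °C for 5 min and blotted to PVDF. Blocked in 5% BSA/TBST 1 h at RT; primaries overnight: acetyl-H3 K9+K14 1:1000, histone 4 1:1000. Ratios normalized to vehicle; n = 4; one-way ANOVA vs vehicle.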

[2] = Pilot brain and plasma pharmacokinetic studies of SW-100; assay type: in vivo, C57BL/6 male mice; settings: male, C57BL/6, mouse, ip, 20 mg/kg
Fmr1^−/− mice [3] = assay: Temporal order memory task; assay type: in vivo; settings: 20 mg/kg IP
Fmr1^−/− mice [4] = assay: Novel object recognition task; assay type: in vivo; settings: 20 mg/kg IP
CYP2C19 = CYP2C19 (Homo sapiens, UniProt P33261); assay: CYP inhibition, 2C19; assay type: in vitro ADME
Chain of CYP2C19 (P33261 whole entry): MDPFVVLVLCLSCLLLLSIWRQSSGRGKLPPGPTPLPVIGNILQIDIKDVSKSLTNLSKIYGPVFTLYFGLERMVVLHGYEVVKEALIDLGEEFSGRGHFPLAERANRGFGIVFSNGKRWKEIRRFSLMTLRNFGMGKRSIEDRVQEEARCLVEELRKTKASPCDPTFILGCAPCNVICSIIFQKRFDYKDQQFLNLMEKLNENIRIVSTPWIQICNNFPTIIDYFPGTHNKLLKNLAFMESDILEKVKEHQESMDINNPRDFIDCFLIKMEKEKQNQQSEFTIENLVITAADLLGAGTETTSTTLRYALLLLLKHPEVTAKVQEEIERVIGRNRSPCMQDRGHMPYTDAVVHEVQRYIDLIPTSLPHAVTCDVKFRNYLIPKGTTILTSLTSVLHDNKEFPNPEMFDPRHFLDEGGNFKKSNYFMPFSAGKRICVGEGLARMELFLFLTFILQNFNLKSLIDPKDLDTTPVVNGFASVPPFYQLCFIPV

acetylated α-tubulin [5] = assay: Immunoblot of acetylated α-tubulin in mouse hippocampus; assay type: in vivo, mice; settings: 20 mg/kg, 2 h after treatment
Method in brief: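 Male C57BL/6 WT and Fmr1−/− mice, 8–10 weeks old, given 20 mg/kg IP twice daily on days 1–2, plus a dose 1 h before cognitive testing on days 3 and 4. Hippocampi taken 2 h after treatment and homogenized in Tris pH 7.4 lysis buffer with protease and phosphatase inhibitors. Spun at 20,800 × g for 10 min; Bradford assay. 10 µg protein run on SDS-PAGE to nitrocellulose; acetyl-α-tubulin and α-tubulin antibodies at 1:4000.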

[6] = Hepatocyte stability, human; assay type: in vitro ADME; settings: hepatocytes
CYP3A4 = CYP3A4 (Homo sapiens, UniProt P08684); assay: CYP inhibition, 3A4; assay type: in vitro ADME
Chain of CYP3A4 (P08684 whole entry): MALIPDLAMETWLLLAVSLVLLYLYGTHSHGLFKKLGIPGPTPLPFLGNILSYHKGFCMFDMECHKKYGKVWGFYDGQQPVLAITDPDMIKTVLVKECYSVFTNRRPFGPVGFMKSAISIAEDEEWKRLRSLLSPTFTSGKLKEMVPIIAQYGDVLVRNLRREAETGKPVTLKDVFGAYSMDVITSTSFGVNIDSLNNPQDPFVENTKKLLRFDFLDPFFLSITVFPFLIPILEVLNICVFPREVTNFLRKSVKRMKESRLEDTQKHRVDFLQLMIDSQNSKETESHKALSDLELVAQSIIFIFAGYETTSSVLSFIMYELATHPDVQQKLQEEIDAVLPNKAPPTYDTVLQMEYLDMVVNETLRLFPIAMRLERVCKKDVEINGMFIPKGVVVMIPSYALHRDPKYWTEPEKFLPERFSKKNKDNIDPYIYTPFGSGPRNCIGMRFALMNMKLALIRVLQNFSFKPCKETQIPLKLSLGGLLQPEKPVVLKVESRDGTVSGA

[7] = Liver microsomal stability, human; assay type: in vitro ADME; settings: liver microsomes
[8] = Hepatocyte stability, mouse; assay type: in vitro ADME; settings: hepatocytes
[9] = tested on: TA98, TA100, TA1535, TA1537, WP2 uvrA; assay: Ames test; assay type: cell-based, Salmonella typhimurium, Escherichia coli; settings: presence and absence of S9 mix
CYP1A2 = molecular target: T1, CYP1A2 (Homo sapiens, UniProt P05177); assay: CYP inhibition, 1A2; assay type: in vitro ADME
T1 sequence (P05177 1-516): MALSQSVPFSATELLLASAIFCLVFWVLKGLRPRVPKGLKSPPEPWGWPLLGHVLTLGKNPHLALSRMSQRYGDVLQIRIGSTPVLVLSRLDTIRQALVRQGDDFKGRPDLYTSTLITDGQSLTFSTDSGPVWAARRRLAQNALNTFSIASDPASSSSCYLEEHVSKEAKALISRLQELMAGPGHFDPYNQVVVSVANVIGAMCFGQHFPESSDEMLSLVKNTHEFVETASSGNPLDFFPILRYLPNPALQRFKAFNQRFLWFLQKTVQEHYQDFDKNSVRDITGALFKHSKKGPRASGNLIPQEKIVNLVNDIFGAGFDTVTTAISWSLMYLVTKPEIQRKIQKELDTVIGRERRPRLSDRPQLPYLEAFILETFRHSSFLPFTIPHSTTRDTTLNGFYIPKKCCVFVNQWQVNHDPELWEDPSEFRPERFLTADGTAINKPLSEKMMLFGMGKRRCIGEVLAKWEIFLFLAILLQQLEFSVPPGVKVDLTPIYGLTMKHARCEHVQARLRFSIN

[10] = Liver microsomal stability, mouse; assay type: in vitro ADME; settings: liver microsomes
hERG = hERG (Homo sapiens, UniProt Q12809); assay: hERG test in HEK293 cells; assay type: cell-based
Chain of hERG (Q12809 whole entry): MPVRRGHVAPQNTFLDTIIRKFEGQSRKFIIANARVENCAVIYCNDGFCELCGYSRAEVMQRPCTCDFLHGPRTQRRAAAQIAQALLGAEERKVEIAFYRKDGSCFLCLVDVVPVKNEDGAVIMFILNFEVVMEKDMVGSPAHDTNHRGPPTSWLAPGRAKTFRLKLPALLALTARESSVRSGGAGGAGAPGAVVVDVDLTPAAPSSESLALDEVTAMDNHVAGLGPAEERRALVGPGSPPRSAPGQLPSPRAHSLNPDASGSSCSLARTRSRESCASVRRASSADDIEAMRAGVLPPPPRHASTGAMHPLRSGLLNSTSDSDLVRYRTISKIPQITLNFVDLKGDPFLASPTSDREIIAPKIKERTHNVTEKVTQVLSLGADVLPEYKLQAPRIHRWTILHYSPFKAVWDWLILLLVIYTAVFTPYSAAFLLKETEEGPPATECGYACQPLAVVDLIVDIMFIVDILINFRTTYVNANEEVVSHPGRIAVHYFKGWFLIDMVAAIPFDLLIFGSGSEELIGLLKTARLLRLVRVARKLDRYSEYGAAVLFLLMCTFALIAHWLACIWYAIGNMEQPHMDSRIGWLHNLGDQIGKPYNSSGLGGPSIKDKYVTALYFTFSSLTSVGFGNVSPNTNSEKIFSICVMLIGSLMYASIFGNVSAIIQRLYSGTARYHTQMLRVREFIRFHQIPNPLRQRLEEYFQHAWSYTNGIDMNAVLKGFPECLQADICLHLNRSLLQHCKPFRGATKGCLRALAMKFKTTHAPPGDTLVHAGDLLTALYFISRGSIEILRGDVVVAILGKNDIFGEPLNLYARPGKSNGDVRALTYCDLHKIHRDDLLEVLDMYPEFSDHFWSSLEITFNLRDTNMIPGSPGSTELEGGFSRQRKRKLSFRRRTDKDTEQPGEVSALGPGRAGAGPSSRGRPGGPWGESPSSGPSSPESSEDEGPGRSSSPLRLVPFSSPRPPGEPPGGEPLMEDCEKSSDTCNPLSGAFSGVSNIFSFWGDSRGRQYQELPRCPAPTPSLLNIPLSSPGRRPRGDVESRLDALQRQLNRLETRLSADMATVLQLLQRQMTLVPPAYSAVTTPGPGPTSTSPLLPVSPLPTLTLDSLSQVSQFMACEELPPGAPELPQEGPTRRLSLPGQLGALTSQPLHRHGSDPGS

Chain of CYP2C9 (P11712 whole entry): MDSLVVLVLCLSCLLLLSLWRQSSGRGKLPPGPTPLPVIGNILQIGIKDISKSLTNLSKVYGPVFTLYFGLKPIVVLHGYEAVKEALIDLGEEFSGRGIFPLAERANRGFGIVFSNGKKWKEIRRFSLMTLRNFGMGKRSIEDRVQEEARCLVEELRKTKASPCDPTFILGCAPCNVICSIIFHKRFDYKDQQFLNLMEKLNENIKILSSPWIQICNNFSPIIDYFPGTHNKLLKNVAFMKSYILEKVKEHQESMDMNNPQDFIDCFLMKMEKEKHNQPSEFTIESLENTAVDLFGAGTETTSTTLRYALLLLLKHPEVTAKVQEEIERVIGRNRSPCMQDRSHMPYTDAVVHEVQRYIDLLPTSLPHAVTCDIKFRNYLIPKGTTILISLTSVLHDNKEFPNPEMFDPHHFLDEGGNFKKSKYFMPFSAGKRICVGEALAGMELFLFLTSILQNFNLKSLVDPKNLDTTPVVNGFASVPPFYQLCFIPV

O=C(NO)c1ccc(CN2CCCc3cc(Cl)ccc32)cc1 [SW-100, 4-((6-Chloro-3,4-dihydroquinolin-1(2H)-yl)methyl)-N-hydroxybenzamide]
inhibition at 10 µM (CYP2C9): 18.8% | effect on acetylated α-tubulin levels (in words) (acetylated α-tubulin [1]): more obvious increase in the acetylated α-tubulin levels in a dose-dependent manner | inhibition at 10 µM (CYP2D6): 2.51% | Papp A→B at 2 h (MDR1): 4.58 ×10⁻⁶ cm/s | Papp B→A at 2 h (MDR1): 2.33 ×10⁻⁶ cm/s | levels of acetylated histone 3 to histone 4 (acetylated histone 3): < 1.5 fold | concentration at 1 h ([2]; brain): 142 ± 52.3 ng/mL | concentration at 4 h ([2]; brain): 11.5 ± 0.3 ng/mL | Kp at 1 h ([2]; brain/plasma): 2.44 | concentration at 1 h ([2]; plasma): 58.2 ± 24.9 ng/mL | concentration at 4 h ([2]; plasma): 2.52 ± 0.13 ng/mL | temporal order: time exploring first versus most recent object (Fmr1^−/− mice [3]): spent significantly more time exploring the first object compared to the most recent object presented | novel object recognition: time exploring novel versus familiar object (Fmr1^−/− mice [4]; Fmr1^−/− mice): spent significantly more time exploring the novel object than the familiar object | novel object recognition (Fmr1^−/− mice [4]; WT mice): did not alter the novel object recognition of WT mice | inhibition at 10 µM (CYP2C19): 83.2% | acetylated α-tubulin levels in the hippocampus (acetylated α-tubulin [5]; Fmr1^−/− mice): significantly increased | hippocampal α-tubulin acetylation (acetylated α-tubulin [5]; WT mice): no significant influence | half-life [6]: 30 min | inhibition at 10 µM (CYP3A4): -0.63% | half-life [7]: 23 min | half-life [8]: 10 min | Ames test [9]: negative | inhibition at 10 µM (CYP1A2): 20.5% | half-life [10]: 23 min | IC50 (hERG): 12.2 µM
